In ChEMBL document CHEMBL1141116, “Synthesis and structure-activity relationship of the first nonpeptidergic inverse agonists for the human cytomegalovirus encoded chemokine receptor US28” (J Med Chem, 2005):

How the values were obtained:
[1] = molecular target: T1, G-protein coupled receptor homolog US28 (Human cytomegalovirus (strain AD169) (HHV-5) (Human herpesvirus 5), UniProt P69332); assay: Inhibitory concentration against chemokine receptor US28 expressed in COS-7 cells using [125I]-CCL5; type: cell-based, Human betaherpesvirus 5
T1 sequence (P69332 whole entry): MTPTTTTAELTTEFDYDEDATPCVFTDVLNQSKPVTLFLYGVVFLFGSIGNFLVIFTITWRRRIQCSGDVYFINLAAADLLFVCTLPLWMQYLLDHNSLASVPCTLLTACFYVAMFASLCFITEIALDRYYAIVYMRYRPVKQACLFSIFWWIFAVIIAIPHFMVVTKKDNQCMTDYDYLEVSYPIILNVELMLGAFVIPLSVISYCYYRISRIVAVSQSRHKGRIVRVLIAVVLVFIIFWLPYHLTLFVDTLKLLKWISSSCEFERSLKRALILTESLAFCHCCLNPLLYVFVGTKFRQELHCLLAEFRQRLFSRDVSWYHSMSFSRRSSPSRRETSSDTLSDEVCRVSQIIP
In short: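 Whole US28-transfected COS-7 cells, 48 h post-transfection, incubated 3 h at 4 °C with 0.3 nM [125I]CCL5 in 50 mM Hepes pH 7.4, 1 mM CaCl2, 5 mM MgCl2, 0.5% BSA ± varying compound concentrations. Four washes at 4 °C with buffer plus 0.5 M NaCl; nonspecific binding with 0.1 μM unlabeled CCL5. IC50 as mean, interval from ≥3 experiments unless noted.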

[2] = molecular target: T1, G-protein coupled receptor homolog US28; assay: Effective concentration against US28-mediated inositol phosphate production in COS-7 cells; type: functional, cell-based
In short: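 COS-7 cells transiently transfected (DEAE-dextran, 2 μg DNA per million cells, pcDEF3-US28); 24 h post-transfection labeled overnight with 2 μCi/ml myo-[2-3H]inositol in inositol-free medium. After 10 min wash, 2 h incubation in DMEM with 25 mM HEPES pH 7.4 and 20 mM LiCl ± varying compound concentrations; stopped with cold 10 mM formic acid, [3H]inositol phosphates isolated by anion exchange, scintillation counted. EC50 as mean, interval from ≥3 experiments.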

Row | Compound | IC50 [1] [µM] | EC50 [2] [µM]
1 | OC1(c2ccc(Cl)cc2)CCN(CCCCc2ccccc2)CC1 | 14.8 | 
2 | COc1ccc(C2(O)CCN(CCCC(C#N)(c3ccccc3)c3ccccc3)CC2)cc1 | 72.4 | 28.8
3 | N#CC(CCCN1CCC(O)(c2ccccc2)CC1)(c1ccccc1)c1ccccc1 | 35.5 | 28.2
4 | N#CC(CCCN1CCN(c2ccc(Cl)cc2)CC1)(c1ccccc1)c1ccccc1 | > 100 | > 100
5 | OC1(c2ccc(Cl)cc2)CCN(CCCOc2ccccc2)CC1 | 61.7 | 
6 | Cc1ccc(C2(O)CCN(CCCC(C#N)(c3ccccc3)c3ccccc3)CC2)cc1 | 60.3 | 
7 | N#CC(CCCN1CCC(O)(c2ccc(Br)cc2)CC1)(c1ccccc1)c1ccccc1 | 19.5 | 
8 | N#CC(CCCN1CCC(O)CC1)(c1ccccc1)c1ccccc1 | > 100 | > 100
9 | COc1ccc(C(CCCN2CCC(O)(c3ccc(Cl)cc3)CC2)c2ccccc2)cc1 (configuration not stated) | 15.5 | 
10 | CCOC(=O)C1CCN(CCCC(C#N)(c2ccccc2)c2ccccc2)CC1 | 34.7 | > 100
11 | N#CC(CCCN1CCC(O)(c2ccc(Cl)c(Cl)c2)CC1)(c1ccccc1)c1ccccc1 | 38 | 
12 | OC1(c2ccc(Cl)cc2)CCN(CCCC(c2ccccc2)c2ccc(Cl)c(Cl)c2)CC1 (configuration not stated) | 15.8 | 
13 | N#CC(CCCN1CCC(C(=O)O)CC1)(c1ccccc1)c1ccccc1 | > 100 | > 100
14 | N#CC1(c2ccccc2)CCN(CCCC(C#N)(c2ccccc2)c2ccccc2)CC1 | > 100 | > 100
15 | N#CC(CCCN1CCC(c2ccc(Cl)cc2)CC1)(c1ccccc1)c1ccccc1 |  | 13.8
16 | Cc1ccccc1C(CCCN1CCC(O)(c2ccc(Cl)cc2)CC1)c1ccccc1 (configuration not stated) | 5.5 | 9.8
17 | OC1(c2ccc(Cl)cc2)CCN(CCCC(c2ccccc2)c2ccc(Cl)cc2)CC1 (configuration not stated) | 17 | 

Row | Compound | IC50 [1] [µM] | EC50 [2] [µM]
18 | N#CC(CCCN1CCC(O)(Cc2ccccc2)CC1)(c1ccccc1)c1ccccc1 | 63.1 | 
19 | OC1(c2ccc(Cl)cc2)CCN(CCCC(c2ccccc2)c2ccccc2)CC1 | 6.5 | 4.2
20 | N#CC(CCCN1CCC(C(N)=O)CC1)(c1ccccc1)c1ccccc1 | > 100 | > 100
21 | OC1(c2ccc(Cl)cc2)CCN(CCCC(c2ccc(Cl)cc2)c2ccc(-c3ccccc3)cc2)CC1 (configuration not stated) | > 100 | > 100
22 | N#CC(CCCN1CCC(=C(c2ccccc2)c2ccccc2)CC1)(c1ccccc1)c1ccccc1 | > 100 | > 100
23 | O=C(CCCN1CCC(O)(c2ccc(Cl)cc2)CC1)c1ccccc1 | > 100 | 
24 | C[N+]1(CCCC(C#N)(c2ccccc2)c2ccccc2)CCC(O)(c2ccc(Cl)cc2)CC1 (configuration not stated) | > 100 | > 100
25 | Cc1ccc(C(CCCN2CCC(O)(c3ccc(Cl)cc3)CC2)c2ccccc2)cc1 (configuration not stated) | 30.9 | 11.5
26 | N#CC(CCCN1CC=C(c2ccc(Cl)cc2)CC1)(c1ccccc1)c1ccccc1 | > 100 | > 100
27 | N#CC(CCCN1CCC(O)(c2ccc(Cl)c(C(F)(F)F)c2)CC1)(c1ccccc1)c1ccccc1 | 45.7 | 
28 | OC(CCCN1CCC(O)(c2ccc(Cl)cc2)CC1)c1ccccc1 (configuration not stated) | > 100 | > 100
29 | CC1(O)CCN(CCCC(C#N)(c2ccccc2)c2ccccc2)CC1 | > 100 | > 100
30 | OC1(c2ccc(Cl)cc2)CCN(CCCC(c2ccc(Cl)cc2)c2ccc(Cl)cc2)CC1 | 17.4 | 
31 | Cc1cccc(C(CCCN2CCC(O)(c3ccc(Cl)cc3)CC2)c2ccccc2)c1 (configuration not stated) | 11.5 | 
32 | CCCCC1(O)CCN(CCCC(C#N)(c2ccccc2)c2ccccc2)CC1 | > 100 | > 100
33 | N#CC(CCCN1CCC(O)(c2ccc(Cl)cc2)CC1)(c1ccccc1)c1ccccc1 [BERLEX COMPOUND] | 9.3 | 3.2
